Paper PMC9742164 (ChemMedChem, 2022)
≈ marks a conversion by molar mass, not a printed value.

Legend:
E. coli ATCC 25922 = test: MIC broth microdilution; type: cell-based
S. aureus ATCC 14775 = test: MIC broth microdilution; type: cell-based
MRSA ATCC 33591 = test: MIC broth microdilution; type: cell-based, methicillin-resistant Staphylococcus aureus
E. coli DNA gyrase [1] = target: T1, E. coli DNA gyrase (Escherichia coli, UniProt P0AES6); test: Gel-based DNA gyrase supercoiling inhibition assay; type: biochemical; settings: for Inhibition of E. coli DNA gyrase: polyphenol screen, in words; for IC50: supercoiling
[2] = target: T2, E. coli DNA topoisomerase IV (Escherichia coli, UniProt P20083); test: SDFQ-based DNA relaxation assay by topoisomerase IV; type: biochemical
E. coli imp BAS3023 = type: cell-based; settings: E. coli imp BAS3023 (imp4213 permeability mutation)
B. subtilis ATCC 6633 = test: MIC broth microdilution; type: cell-based
E. coli DNA gyrase [3] = target: T1, E. coli DNA gyrase; test: SDFQ-based DNA gyrase supercoiling inhibition assay; type: biochemical
[4] = target: T2, E. coli DNA topoisomerase IV; test: Gel-based DNA relaxation assay by topoisomerase IV; type: biochemical; settings: for IC50: IC50 against E. coli topoisomerase IV, relaxation; for Inhibition of E. coli DNA topoisomerase IV: in words
E. coli DNA gyrase [5] = target: T1, E. coli DNA gyrase; test: DNA gyrase-mediated DNA cleavage assay; type: biochemical; settings: up to 200 μM digallic acid
Outline: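 Plasmid pBR322 (250 ng) and 20 nM E. coli gyrase were incubated in gyrase buffer with test compound (0–200 μM) at 37°C for 15 min. Then 0.2% SDS and 0.1 mg/mL proteinase K were added to trap cleavage complexes, with 30 min more at 37°C. […] Products ran on 1% agarose containing 0.5 μg/mL ethidium bromide.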

[6] = target: T2, E. coli DNA topoisomerase IV; test: DNA decatenation assay by topoisomerase IV; type: biochemical
[7] = target: human DNA topoisomerase IIα (Homo sapiens, UniProt P11388); test: DNA relaxation assay by human DNA topoisomerase IIα; type: biochemical; settings: at 100 μM
[8] = target: T3, human DNA topoisomerase I (Homo sapiens, UniProt P11387); test: DNA relaxation assay by human DNA topoisomerase I; type: biochemical; settings: at 100 μM
T3 sequence (P11387 1-765): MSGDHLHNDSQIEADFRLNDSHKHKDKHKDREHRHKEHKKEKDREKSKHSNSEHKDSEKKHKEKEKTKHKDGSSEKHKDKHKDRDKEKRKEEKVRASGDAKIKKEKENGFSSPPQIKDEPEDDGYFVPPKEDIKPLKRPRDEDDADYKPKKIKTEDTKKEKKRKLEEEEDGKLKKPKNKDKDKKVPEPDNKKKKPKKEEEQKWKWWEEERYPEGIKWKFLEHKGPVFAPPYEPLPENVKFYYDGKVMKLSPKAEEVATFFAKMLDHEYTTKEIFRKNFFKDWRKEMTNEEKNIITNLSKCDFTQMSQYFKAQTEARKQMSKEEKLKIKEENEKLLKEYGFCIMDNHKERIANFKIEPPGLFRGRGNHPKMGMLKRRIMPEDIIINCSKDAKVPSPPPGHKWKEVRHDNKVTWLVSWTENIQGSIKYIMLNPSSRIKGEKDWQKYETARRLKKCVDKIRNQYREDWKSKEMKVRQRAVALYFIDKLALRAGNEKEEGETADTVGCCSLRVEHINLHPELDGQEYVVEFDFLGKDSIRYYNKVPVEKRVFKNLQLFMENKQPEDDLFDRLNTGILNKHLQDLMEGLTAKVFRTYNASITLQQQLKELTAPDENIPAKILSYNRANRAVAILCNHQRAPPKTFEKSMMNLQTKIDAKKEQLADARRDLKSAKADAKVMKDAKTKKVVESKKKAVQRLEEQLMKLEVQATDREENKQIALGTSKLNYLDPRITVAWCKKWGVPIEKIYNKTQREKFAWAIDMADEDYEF

[9] = target: E. coli DNA topoisomerase I (Escherichia coli, UniProt P06612); test: DNA relaxation assay by E. coli DNA topoisomerase I; type: biochemical; settings: at 100 μM
E. coli DNA gyrase [10] = target: T1, E. coli DNA gyrase; test: DNA gyrase ATPase linked assay; type: biochemical
Outline: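 Pyruvate kinase/lactate dehydrogenase-coupled NADH assay at 37°C. Buffer: 10 mM Tris-HCl pH 7.5, 0.2 mM EDTA, 1 mM MgCl2, 1 mM DTT, 2% glycerol. Mix: 50 nM gyrase or GyrB, 200 ng relaxed pAB1, 0.8 mM phosphoenolpyruvate, 1.2 U PK, 1.7 U LDH, 0.4 mM NADH. After 5 min preincubation, 2 mM ATP started the reaction, read at A340. Double-reciprocal plot with or without test compound at 500 nM; single-point at 100 μM.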

[11] = target: T2, E. coli DNA topoisomerase IV; test: Topoisomerase IV ATPase linked assay; type: biochemical; settings: in words; 100 μM (Figure 4e)
Outline: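 Topoisomerase IV ATP hydrolysis was coupled to NADH oxidation via pyruvate kinase/lactate dehydrogenase, read at 340 nm, 37°C. Buffer: 10 mM Tris-HCl pH 7.5, 0.2 mM EDTA, 1 mM MgCl2, 1 mM DTT, 2% glycerol. Mix: relaxed pAB1, 0.8 mM phosphoenolpyruvate, 0.4 mM NADH. After 5 min preincubation, 2 mM ATP was added. Test compounds at 100 μM.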

[12] = Staphylococcus aureus, ATCC14775
[13] = Staphylococcus aureus, ATCC33591|MRSA
[14] = IC50 against E. coli DNA gyrase, Gel-based

T2 sequence (P20083 whole entry): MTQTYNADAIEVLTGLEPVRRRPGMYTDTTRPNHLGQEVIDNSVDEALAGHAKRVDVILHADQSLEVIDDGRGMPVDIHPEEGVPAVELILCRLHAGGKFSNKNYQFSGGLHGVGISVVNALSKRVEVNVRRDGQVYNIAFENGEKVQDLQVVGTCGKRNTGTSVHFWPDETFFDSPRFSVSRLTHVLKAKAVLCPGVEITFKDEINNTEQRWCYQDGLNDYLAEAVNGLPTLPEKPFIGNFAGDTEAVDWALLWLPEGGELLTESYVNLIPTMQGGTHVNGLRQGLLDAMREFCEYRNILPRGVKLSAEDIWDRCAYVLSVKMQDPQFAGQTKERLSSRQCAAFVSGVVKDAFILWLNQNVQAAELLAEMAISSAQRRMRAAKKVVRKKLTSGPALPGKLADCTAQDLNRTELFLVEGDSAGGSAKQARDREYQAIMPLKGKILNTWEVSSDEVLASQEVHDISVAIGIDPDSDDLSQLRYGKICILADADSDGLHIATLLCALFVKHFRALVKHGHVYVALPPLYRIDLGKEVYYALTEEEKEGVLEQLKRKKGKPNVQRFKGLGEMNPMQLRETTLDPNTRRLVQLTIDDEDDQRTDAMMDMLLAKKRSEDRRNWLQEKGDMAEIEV
T2 sequence (P0AFI2 whole entry, further chain): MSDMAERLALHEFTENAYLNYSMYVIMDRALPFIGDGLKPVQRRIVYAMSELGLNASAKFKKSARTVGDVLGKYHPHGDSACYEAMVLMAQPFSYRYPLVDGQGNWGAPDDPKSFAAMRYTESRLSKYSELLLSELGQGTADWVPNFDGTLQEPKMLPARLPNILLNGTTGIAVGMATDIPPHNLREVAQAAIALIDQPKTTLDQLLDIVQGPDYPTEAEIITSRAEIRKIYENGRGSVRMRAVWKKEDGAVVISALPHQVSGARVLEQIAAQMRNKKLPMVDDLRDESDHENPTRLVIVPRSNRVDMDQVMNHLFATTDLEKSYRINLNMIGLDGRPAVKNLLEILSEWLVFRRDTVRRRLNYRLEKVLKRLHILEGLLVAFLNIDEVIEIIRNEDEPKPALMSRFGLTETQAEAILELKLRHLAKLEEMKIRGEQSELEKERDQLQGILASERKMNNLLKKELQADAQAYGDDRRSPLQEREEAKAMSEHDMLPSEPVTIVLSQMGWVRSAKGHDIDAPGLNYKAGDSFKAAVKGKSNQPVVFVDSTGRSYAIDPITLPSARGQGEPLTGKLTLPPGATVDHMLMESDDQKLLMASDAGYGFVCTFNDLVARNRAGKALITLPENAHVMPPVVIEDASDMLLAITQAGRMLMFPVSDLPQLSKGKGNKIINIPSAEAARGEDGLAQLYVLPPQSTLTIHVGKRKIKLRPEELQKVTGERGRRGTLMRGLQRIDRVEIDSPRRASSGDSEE
Chain of E. coli DNA topoisomerase I (P06612 whole entry): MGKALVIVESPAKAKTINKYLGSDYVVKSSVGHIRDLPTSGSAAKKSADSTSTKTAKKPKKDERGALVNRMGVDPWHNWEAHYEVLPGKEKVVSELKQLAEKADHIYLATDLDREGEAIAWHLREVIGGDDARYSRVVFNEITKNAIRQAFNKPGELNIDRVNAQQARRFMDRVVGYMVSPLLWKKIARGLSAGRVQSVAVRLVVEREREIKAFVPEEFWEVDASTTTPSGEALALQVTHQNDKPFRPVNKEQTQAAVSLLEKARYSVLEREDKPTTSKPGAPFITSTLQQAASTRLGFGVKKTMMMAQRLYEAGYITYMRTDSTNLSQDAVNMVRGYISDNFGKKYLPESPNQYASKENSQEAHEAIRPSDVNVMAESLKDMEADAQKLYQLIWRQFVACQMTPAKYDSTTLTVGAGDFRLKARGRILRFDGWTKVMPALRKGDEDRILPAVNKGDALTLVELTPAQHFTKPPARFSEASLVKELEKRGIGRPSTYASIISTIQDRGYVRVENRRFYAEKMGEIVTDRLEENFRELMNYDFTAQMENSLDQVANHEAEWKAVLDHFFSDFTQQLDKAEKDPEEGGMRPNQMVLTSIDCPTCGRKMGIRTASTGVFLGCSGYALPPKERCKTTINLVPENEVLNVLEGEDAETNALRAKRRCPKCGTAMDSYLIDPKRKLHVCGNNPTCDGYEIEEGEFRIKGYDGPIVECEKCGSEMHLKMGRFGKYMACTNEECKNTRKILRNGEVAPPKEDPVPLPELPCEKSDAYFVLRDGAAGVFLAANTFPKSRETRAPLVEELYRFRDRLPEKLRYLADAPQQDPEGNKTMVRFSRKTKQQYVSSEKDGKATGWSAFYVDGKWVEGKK
Chain of human DNA topoisomerase IIα (P11388 whole entry): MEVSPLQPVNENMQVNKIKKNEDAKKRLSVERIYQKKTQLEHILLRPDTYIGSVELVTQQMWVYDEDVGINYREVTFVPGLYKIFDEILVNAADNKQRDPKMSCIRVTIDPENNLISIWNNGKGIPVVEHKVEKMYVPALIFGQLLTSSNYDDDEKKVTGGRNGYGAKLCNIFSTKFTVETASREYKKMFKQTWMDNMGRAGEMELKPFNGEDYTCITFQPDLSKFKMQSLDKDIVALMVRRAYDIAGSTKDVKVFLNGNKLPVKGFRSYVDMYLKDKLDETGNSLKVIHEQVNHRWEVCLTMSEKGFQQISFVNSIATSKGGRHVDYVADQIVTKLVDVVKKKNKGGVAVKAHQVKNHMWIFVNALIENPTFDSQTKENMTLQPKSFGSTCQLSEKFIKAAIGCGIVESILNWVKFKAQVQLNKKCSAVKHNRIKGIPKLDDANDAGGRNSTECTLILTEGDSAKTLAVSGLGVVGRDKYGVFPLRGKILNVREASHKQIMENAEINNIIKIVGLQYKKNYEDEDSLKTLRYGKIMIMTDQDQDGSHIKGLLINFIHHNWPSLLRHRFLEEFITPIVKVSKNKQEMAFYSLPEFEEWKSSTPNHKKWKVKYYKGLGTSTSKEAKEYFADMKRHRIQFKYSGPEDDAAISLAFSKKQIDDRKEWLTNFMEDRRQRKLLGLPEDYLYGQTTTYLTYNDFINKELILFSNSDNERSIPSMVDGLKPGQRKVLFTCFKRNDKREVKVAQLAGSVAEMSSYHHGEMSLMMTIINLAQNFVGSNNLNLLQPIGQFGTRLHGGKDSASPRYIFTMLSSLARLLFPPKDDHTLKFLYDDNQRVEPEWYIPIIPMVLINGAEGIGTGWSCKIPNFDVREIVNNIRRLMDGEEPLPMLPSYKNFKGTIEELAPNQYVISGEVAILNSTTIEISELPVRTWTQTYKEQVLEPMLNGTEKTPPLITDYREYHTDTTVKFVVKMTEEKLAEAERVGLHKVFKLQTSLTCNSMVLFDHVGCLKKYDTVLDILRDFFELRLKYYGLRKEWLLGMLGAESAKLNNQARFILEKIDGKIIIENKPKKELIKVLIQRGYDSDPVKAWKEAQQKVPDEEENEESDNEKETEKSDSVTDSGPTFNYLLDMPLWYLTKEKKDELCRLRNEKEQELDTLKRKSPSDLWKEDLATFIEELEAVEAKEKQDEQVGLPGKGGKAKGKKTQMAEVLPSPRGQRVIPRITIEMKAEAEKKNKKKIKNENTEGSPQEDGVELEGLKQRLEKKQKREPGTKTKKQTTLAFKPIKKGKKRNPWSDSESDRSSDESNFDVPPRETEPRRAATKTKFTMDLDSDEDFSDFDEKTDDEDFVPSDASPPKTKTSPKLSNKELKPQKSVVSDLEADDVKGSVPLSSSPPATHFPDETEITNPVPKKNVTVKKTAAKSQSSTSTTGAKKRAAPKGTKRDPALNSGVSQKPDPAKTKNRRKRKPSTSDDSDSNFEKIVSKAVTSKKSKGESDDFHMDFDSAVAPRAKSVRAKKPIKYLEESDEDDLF

Row | Molecule | MIC (E. coli ATCC 25922; Escherichia coli, ATCC25922) | MIC (S. aureus ATCC 14775; [12]) | MIC (MRSA ATCC 33591; [13]) | IC50 [2] | IC50 (E. coli DNA gyrase [3]) | IC50 (E. coli DNA gyrase [1]; [14]) | IC50 ([4]; Gel-based) | also measured
1 | CO[C@@H]1[C@@H](OC(N)=O)[C@@H](O)[C@H](Oc2ccc3c(O)c(NC(=O)c4ccc(O)c(CC=C(C)C)c4)c(=O)oc3c2C)OC1(C)C [Novobiocin, novobiocin, reference compound] | 158 µM (≈ 96.5 µg/mL) | < 6.25 µM | < 6.25 µM | – | – | – | – | –
2 | O=c1oc2c(O)c(O)cc3c(=O)oc4c(O)c(O)cc1c4c23 [ellagic acid, reference compound] | – | – | – | – | – | – | – | Inhibition of E. coli DNA gyrase (E. coli DNA gyrase [1]): strongly inhibit
3 | O=C(Oc1ccccc1)c1cc(O)c(O)c(O)c1 [Phenyl gallate, phenyl gallate] | – | – | – | – | – | – | – | IC50 ([2]; read-out: IC50 against E. coli topoisomerase IV, SDFQ, relaxation, SDFQ): > 100 µM; MIC (E. coli imp BAS3023): >200 µM; MIC (B. subtilis ATCC 6633): >200 µM; MIC (E. coli ATCC 25922; E. coli ATCC 25922): >200 µM; IC50 (E. coli DNA gyrase [3]; read-out: IC50 against E. coli DNA gyrase, SDFQ, supercoiling, SDFQ): > 100 µM; IC50 (E. coli DNA gyrase [1]; read-out: IC50 against E. coli DNA gyrase, Gel-based, gel-based): > 100 µM; MIC (S. aureus ATCC 14775; S. aureus ATCC 14775): 200 µM (≈ 49.2 µg/mL); MIC (MRSA ATCC 33591; MRSA ATCC 33591): 200 µM (≈ 49.2 µg/mL)
4 | CCCCCCCCCCCCOC(=O)c1cc(O)c(O)c(O)c1 [Dodecyl gallate, dodecyl gallate] | > 200 µM | 200 µM (≈ 67.7 µg/mL) | 200 µM (≈ 67.7 µg/mL) | 36.9 µM | 13.8 µM | 15 µM | 50 µM | Inhibition of E. coli DNA topoisomerase IV [4]: strongly inhibit
5 | O=C(O)c1cc(O)c(O)c(OC(=O)c2cc(O)c(O)c(O)c2)c1 [Digallic acid, digallic acid] | > 200 µM | 200 µM (≈ 64.4 µg/mL) | 200 µM (≈ 64.4 µg/mL) | 7.3 µM | 1.9 µM | 2 µM | 8 µM | Gyrase poisoning (gyrase-mediated DNA cleavage) (E. coli DNA gyrase [5]): not bacterial DNA gyrase poisons; IC50 [6]: ~4 µM; Inhibition of human DNA topoisomerase IIα [7]: do not inhibit; Inhibition of human DNA topoisomerase I [8]: do not inhibit; Inhibition of E. coli DNA topoisomerase I [9]: do not inhibit; IC50 (E. coli DNA gyrase [1]; IC50 against E. coli DNA gyrase, gel (Figure 1)): ~2 µM; IC50 [4]: ~8 µM; Ki (E. coli DNA gyrase [10]): 0.347 µM; Vmax of gyrase ATPase (E. coli DNA gyrase [10]; in the presence of 500 nM of digallic acid, without inhibitor 16.3 ± 2.5 nM/s): 17.8 ± 5.0 nM/s; Inhibition of ATPase activities of E. coli DNA gyrase (E. coli DNA gyrase [10]; in words, 100 μM (Figure 3d)): greatly inhibit; Inhibition of ATPase activities of bacterial DNA topoisomerase IV [11]: inhibit
6 | CCCCCCCCOC(=O)c1cc(O)c(O)c(O)c1 [Octyl gallate, octyl gallate] | > 200 µM | 200 µM (≈ 56.5 µg/mL) | 100 µM (≈ 28.2 µg/mL) | 41.2 µM | 26 µM | 50 µM | 50 µM | Inhibition of E. coli DNA topoisomerase IV [4]: strongly inhibit
7 | O=C(O)c1cc(O)c(O)c(O)c1 [Gallic acid, gallic acid] | – | – | – | – | – | > 500 µM | > 500 µM | –
8 | O=C(O[C@@H]1Cc2c(O)cc(O)cc2O[C@@H]1c1cc(O)c(O)c(O)c1)c1cc(O)c(O)c(O)c1 [EGCG, epigallocatechin gallate, reference compound] | – | – | – | – | – | – | – | Inhibition of E. coli DNA gyrase (E. coli DNA gyrase [1]): strongly inhibit
9 | O=C(/C=C/c1ccc(O)c(O)c1)O[C@@H]1CC(O)(C(=O)O)C[C@@H](OC(=O)/C=C/c2ccc(O)c(O)c2)C1O (stereo partly drawn) [3,5-dicaffeoylquinic acid, reference compound] | – | – | – | – | – | – | – | Inhibition of E. coli DNA gyrase (E. coli DNA gyrase [1]): strongly inhibit
10 | O=C(Oc1ccc(-c2ccccc2)cc1)c1cc(O)c(O)c(O)c1 [Biphenyl gallate, biphenyl gallate] | – | – | – | – | – | – | – | MIC (E. coli imp BAS3023): 200 µM (≈ 64.5 µg/mL); MIC (B. subtilis ATCC 6633): 50 to 100 µM; MIC (E. coli ATCC 25922; E. coli ATCC 25922): >200 µM; MIC (S. aureus ATCC 14775; S. aureus ATCC 14775): 50 µM (≈ 16.1 µg/mL); MIC (MRSA ATCC 33591; MRSA ATCC 33591): 50 µM (≈ 16.1 µg/mL)
11 | tannic acid | – | – | – | – | – | – | – | IC50 (E. coli DNA gyrase [1]; read-out: IC50 against E. coli DNA gyrase, gel (Figure 1)): 1 µM
12 | CCCCOC(=O)c1cc(O)c(O)c(O)c1 [Butyl gallate, butyl gallate] | > 200 µM | > 200 µM | > 200 µM | > 100 µM | > 100 µM | > 100 µM | > 100 µM | –
